Data reported in ChEMBL document CHEMBL1137338, “Effects of substitution on 9-(3-bromo-4-fluorophenyl)-5,9-dihydro-3H,4H-2,6-dioxa-4- azacyclopenta[b]naphthalene-1,8-dione, a dihydropyridine ATP-sensitive potassium channel opener” (J Med Chem, 2006).

These molecules were tested against Sulfonylurea receptor 2, Kir6.2 (Homo sapiens, UniProt O60706+Q14654) (assay: Ability to open human urinary bladder Kir6.2 channel containing SUR2B in Ltk cells by FLIPR assay).
Sequence of Sulfonylurea receptor 2, Kir6.2 (Q14654 whole entry): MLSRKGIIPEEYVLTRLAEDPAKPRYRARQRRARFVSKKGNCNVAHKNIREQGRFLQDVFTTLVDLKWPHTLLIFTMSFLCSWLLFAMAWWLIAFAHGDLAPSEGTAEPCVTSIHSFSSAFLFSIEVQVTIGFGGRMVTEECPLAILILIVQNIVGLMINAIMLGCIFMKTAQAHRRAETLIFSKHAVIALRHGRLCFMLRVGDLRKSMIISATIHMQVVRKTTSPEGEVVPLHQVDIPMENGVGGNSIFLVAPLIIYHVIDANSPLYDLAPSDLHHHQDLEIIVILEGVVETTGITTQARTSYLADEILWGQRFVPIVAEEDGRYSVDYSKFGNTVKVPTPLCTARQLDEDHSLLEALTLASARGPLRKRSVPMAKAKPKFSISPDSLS
Sequence of Sulfonylurea receptor 2, Kir6.2 (O60706 whole entry): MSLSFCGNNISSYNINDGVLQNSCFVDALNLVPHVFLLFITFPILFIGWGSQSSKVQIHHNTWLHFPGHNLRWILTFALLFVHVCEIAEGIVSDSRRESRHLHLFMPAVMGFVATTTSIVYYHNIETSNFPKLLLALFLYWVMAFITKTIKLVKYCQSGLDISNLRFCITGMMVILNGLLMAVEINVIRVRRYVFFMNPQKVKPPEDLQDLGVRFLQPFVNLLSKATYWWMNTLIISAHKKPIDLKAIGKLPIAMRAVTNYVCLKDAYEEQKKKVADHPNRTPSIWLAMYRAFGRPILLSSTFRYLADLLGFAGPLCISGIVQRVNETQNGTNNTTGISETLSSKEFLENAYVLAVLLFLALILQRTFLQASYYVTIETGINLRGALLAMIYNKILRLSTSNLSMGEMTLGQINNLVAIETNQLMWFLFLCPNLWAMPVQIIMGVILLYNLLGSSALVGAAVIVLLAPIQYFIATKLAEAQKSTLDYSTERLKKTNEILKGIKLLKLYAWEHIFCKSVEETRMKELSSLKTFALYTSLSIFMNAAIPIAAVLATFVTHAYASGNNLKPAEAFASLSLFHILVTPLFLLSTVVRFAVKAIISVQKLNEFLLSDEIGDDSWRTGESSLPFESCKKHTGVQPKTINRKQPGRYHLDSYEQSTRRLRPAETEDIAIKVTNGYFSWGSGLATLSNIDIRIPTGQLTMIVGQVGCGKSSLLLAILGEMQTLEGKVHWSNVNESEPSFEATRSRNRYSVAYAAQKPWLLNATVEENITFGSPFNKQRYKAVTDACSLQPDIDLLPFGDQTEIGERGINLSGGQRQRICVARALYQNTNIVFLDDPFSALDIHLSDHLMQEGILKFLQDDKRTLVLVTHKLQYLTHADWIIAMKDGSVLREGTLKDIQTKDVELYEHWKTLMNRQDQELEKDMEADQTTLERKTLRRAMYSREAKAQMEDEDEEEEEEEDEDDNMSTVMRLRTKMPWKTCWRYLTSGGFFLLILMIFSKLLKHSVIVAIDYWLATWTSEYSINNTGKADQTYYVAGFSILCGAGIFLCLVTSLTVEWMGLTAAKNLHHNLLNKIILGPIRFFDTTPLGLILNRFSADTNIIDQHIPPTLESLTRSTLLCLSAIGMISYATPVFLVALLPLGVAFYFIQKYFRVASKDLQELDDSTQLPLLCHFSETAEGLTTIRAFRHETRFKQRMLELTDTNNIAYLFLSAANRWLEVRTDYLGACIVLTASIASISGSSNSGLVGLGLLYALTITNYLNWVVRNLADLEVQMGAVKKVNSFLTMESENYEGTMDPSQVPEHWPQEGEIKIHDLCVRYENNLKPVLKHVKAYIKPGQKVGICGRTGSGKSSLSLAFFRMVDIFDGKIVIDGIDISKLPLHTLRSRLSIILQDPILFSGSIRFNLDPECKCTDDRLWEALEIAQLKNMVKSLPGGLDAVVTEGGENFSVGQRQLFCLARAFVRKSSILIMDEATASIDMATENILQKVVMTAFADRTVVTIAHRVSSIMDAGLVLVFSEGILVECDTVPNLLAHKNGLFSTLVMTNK
Type: functional, cell-based
Method in brief: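 Ltk- cells stably transfected with the Kir6.2/SUR2B exon 17- splice variant. Membrane potential was followed with DiBAC dye in a 96-well cell-based kinetic fluorescence (FLIPR) assay. The highest concentration tested was 10 µM. Each compound's maximal fluorescence response was expressed as % of the response to the reference opener.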
Molecule O=C1COCC2=C1C(c1ccc(F)c(Br)c1)C1=C(O)C3(CCCC3)OCC1=N2 (configuration not stated) has an EC50 of over 10 µM. In the case of CC[C@H]1OCC(O)=C2C1=NC1=C(C(=O)COC1)[C@H]2c1ccc(Cl)c(Br)c1 (racemic), the EC50 is reported as 1.62 µM. With CCC[C@H]1OC(O)=C2C1=NC1=C(C(=O)COC1)[C@H]2c1ccc(F)c(Cl)c1 (racemic) the EC50 was 0.0676 µM. CC[C@H]1OCC(O)=C2C1=NC1=C(C(=O)COC1)[C@H]2c1ccc(C)c(Br)c1 (racemic) was tested, and the EC50 was 1.58 µM. For CCC[C@H]1OC(O)=C2C1=NC1=C(C(=O)COC1)[C@H]2c1ccc(Cl)c(Cl)c1 (racemic), the EC50 was 0.603 µM. With CCC[C@H]1OC(O)=C2C1=NC1=C(C(=O)COC1)[C@H]2c1ccc(Br)c(Br)c1 (racemic) the EC50 was 0.331 µM. In the case of CCC[C@H]1OC(O)=C2C1=NC1=C(C(=O)COC1)[C@H]2c1ccc(Cl)c(Br)c1 (racemic), the EC50 is reported as 0.174 µM. Molecule CC[C@@H]1OCC2=C(C1=O)[C@@H](c1ccc(F)c(Br)c1)C1=C(O)OCC1=N2 (racemic) has an EC50 of over 10 µM. For C[C@H]1OC(O)=C2C1=NC1=C(C(=O)COC1)[C@H]2c1ccc(F)c(Br)c1 (racemic), the EC50 was 1 µM. Work on CC[C@H]1OCC(O)=C2C1=NC1=C(C(=O)COC1)[C@H]2c1ccc(Cl)c(Cl)c1 (racemic) yielded an EC50 of 0.105 µM. COC[C@H]1OC(O)=C2C1=NC1=C(C(=O)COC1)[C@H]2c1ccc(F)c(Br)c1 (racemic) was tested, and the EC50 was 0.0229 µM. For CCC[C@H]1OC(O)=C2C1=NC1=C(C(=O)COC1)[C@H]2c1ccc(C)c(Br)c1 (racemic), the EC50 was 0.398 µM. CCC[C@@H]1OC(O)=C2C1=NC1=C(C(=O)COC1)[C@H]2c1ccc(F)c(Br)c1 (racemic) was tested, and the EC50 was 0.00513 µM. Molecule CCC[C@H]1OC(O)=C2C1=NC1=C(C(=O)COC1)[C@H]2c1ccc(Br)c(Cl)c1 (racemic) has an EC50 of 0.427 µM. Molecule CC[C@H]1OC(O)=C2C1=NC1=C(C(=O)COC1(C)C)[C@H]2c1ccc(F)c(Br)c1 (racemic) has an EC50 of 3.47 µM. CC[C@@H]1OC(O)=C2C1=NC1=C(C(=O)COC1)[C@H]2c1ccc(F)c(Br)c1 (racemic) showed an EC50 of 0.0355 µM. CC[C@@H]1OCC(O)=C2C1=NC1=C(C(=O)COC1)[C@H]2c1ccc(F)c(Br)c1 (racemic) was tested, and the EC50 was 0.0141 µM. Work on C[C@@H]1OCC2=C(C1=O)[C@H](c1ccc(F)c(Br)c1)C1=C(O)OCC1=N2 (racemic) yielded an EC50 of 0.457 µM. In the case of CC[C@H]1OCC(O)=C2C1=NC1=C(C(=O)COC1)[C@H]2c1ccc(Br)c(Br)c1 (racemic), the EC50 is reported as 0.135 µM. CC(C)C[C@H]1OC(O)=C2C1=NC1=C(C(=O)COC1)[C@H]2c1ccc(F)c(Br)c1 (racemic) showed an EC50 of over 10 µM. Work on CC[C@H]1OCC(O)=C2C1=NC1=C(C(=O)COC1)[C@H]2c1ccc(F)c(Cl)c1 (racemic) yielded an EC50 of 0.457 µM. In the case of CCCC[C@H]1OC(O)=C2C1=NC1=C(C(=O)COC1)[C@H]2c1ccc(F)c(Br)c1 (racemic), the EC50 is reported as 2.19 µM. For CC[C@H]1OCC(O)=C2C1=NC1=C(C(=O)COC1)[C@H]2c1ccc(F)c(I)c1 (racemic), the EC50 was 12 µM. For CC[C@H]1OCC(O)=C2C1=NC1=C(C(=O)COC1)[C@H]2c1ccc(Br)c(Cl)c1 (racemic), the EC50 was 1 µM. CC[C@H]1OCC(O)=C2C1=NC1=C(C(=O)COC1)[C@H]2c1ccc(F)c(Br)c1 (racemic) showed an EC50 of 0.186 µM. Work on C[C@@H]1OCC2=C(C1=O)[C@@H](c1ccc(F)c(Br)c1)C1=C(O)OCC1=N2 (racemic) yielded an EC50 of 0.501 µM. CCC[C@H]1OC(O)=C2C1=NC1=C(C(=O)COC1)[C@H]2c1ccc(F)c(I)c1 (racemic) showed an EC50 of 0.0759 µM. With C[C@@H]1OC(O)=C2C1=NC1=C(C(=O)COC1)[C@H]2c1ccc(F)c(Br)c1 (racemic) the EC50 was 0.0055 µM. Molecule CC[C@H]1OC(O)=C2C1=NC1=C(C(=O)C(C)(C)OC1)[C@H]2c1ccc(F)c(Br)c1 (racemic) has an EC50 of 0.282 µM. CCCCC[C@H]1OC(O)=C2C1=NC1=C(C(=O)COC1)[C@H]2c1ccc(F)c(Br)c1 (relative stereo) showed an EC50 of over 10 µM. Work on CCCCC[C@@H]1OC(O)=C2C1=NC1=C(C(=O)COC1)[C@H]2c1ccc(F)c(Br)c1 (relative stereo) yielded an EC50 of over 10 µM. Molecule CC(C)[C@H]1OC(O)=C2C1=NC1=C(C(=O)COC1)[C@H]2c1ccc(F)c(Br)c1 (relative stereo) has an EC50 of over 10 µM.
